From ChEMBL document CHEMBL1147690, “A cassette-dosing approach for improvement of oral bioavailability of dual TACE/MMP inhibitors” (Bioorg Med Chem Lett, 2006) come the findings set out here.

pIC50, pKi: −log10 of the molar value.

Series [1] deals with T1, Disintegrin and metalloproteinase domain-containing protein 17 (Homo sapiens, UniProt P78536). In words: Inhibition of LPS/interferon gamma-stimulated TNFalpha release from HPBMC. Format: functional.
The target in series [2] is T1, Disintegrin and metalloproteinase domain-containing protein 17. Nature of the series: Binding affinity to recombinant TACE.
Another series has as its target T2, Interstitial collagenase (Homo sapiens, UniProt P03956).
T2 sequence (P03956 whole entry): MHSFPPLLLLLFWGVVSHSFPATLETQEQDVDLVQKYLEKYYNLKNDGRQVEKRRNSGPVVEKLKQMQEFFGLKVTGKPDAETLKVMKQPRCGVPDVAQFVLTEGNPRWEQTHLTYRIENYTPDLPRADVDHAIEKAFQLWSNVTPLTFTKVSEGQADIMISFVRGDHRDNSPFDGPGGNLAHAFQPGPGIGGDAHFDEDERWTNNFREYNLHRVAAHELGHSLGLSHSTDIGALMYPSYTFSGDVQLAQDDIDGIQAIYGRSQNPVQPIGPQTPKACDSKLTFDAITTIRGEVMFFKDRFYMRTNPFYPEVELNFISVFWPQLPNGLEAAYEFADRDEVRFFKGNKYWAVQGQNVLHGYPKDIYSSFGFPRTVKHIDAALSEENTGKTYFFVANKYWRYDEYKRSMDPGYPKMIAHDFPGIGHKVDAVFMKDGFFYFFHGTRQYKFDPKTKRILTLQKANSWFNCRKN
Nature of the series: Binding affinity to recombinant MMP1.

The target in another series is Stromelysin-1 (Homo sapiens, UniProt P08254). Nature of the series: Binding affinity to recombinant MMP3. Put shortly:
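Recombinant enzyme activity measured by a fluorimetric assay.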

The next series has as its target Collagenase 3 (Homo sapiens, UniProt P45452). Nature of the series: Binding affinity to recombinant MMP13.
Series [3] can be described thus: Clearance in rat at 1 mg/kg, iv and 3 mg/kg, po. Format: ADME, organism-based. Particulars: in vivo. Put shortly: (§1)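 Conscious, permanently cannulated rats (n = 4) were dosed with a five-compound cassette or a single compound. Dosing was 1 mg/kg iv into the femoral vein (30% N-methyl-2-pyrrolidone in PEG 200) and 3 mg/kg po by gavage (3% ethanol in corn oil), in the same animals with a 48 h washout. Femoral-artery plasma was sampled for 24 h (iv) or 7 h (po), acetonitrile-precipitated and analysed by HPLC/MS.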

Series [4] is described as follows: Oral bioavailability in rat at 1 mg/kg, iv and 3 mg/kg, po. Format: ADME, organism-based. As to conditions: in vivo. Put shortly:
as §1

The next series has as its system Rattus norvegicus. In words: Cmax in rat at 3 mg/kg, po normalized to 1 mg/kg. As to conditions: in vivo. Format: ADME, organism-based. On the set-up: dose 3 mg/kg, route oral. Put shortly: as §1
Series [5] is described as follows: Volume of distribution in rat at 1 mg/kg, iv and 3 mg/kg, po. It counts as ADME, organism-based. Particulars: in vivo, read-out: Vdss. The gist of the method:
as §1

T1 sequence (P78536 whole entry, the tested form may be a part): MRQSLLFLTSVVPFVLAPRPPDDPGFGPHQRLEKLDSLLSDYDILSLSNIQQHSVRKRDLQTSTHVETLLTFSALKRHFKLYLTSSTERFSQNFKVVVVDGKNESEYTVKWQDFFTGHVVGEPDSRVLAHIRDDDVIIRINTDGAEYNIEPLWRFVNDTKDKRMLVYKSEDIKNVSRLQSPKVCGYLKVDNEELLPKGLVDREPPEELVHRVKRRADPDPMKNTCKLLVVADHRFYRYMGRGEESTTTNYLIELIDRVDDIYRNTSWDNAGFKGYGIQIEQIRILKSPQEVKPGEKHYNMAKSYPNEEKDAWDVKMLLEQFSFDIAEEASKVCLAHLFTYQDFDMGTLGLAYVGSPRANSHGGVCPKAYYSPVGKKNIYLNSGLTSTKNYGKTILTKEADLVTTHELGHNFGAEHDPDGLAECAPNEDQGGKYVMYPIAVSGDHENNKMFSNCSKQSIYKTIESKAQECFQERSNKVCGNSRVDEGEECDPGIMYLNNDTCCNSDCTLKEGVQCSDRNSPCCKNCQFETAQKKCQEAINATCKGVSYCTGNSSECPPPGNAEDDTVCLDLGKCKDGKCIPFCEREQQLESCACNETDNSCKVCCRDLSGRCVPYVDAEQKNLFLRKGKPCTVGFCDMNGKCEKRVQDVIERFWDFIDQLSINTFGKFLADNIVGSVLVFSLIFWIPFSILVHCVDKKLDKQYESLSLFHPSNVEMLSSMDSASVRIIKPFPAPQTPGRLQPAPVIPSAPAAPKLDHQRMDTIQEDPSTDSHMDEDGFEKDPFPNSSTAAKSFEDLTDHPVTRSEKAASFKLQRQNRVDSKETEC
Sequence of Stromelysin-1 (P08254 whole entry): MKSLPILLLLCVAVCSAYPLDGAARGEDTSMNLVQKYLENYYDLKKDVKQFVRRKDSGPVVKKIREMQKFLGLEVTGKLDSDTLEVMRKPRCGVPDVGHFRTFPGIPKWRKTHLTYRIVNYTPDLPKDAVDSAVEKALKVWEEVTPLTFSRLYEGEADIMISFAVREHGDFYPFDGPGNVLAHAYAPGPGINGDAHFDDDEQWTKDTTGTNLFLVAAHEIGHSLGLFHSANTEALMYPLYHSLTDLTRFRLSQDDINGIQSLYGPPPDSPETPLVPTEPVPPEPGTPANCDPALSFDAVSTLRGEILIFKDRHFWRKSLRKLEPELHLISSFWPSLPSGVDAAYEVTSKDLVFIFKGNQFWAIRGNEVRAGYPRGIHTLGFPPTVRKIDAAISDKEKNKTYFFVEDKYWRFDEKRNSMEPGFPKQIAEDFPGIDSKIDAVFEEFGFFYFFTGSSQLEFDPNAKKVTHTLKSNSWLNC

For orientation: pIC50 means −log10 of the IC50, conventionally taken in molar units. For orientation: pKi means the negative decadic logarithm of the Ki, by convention in mol/L. With `CN1C(=O)N(C[C@H](C(=O)NO)[C@@H](CC2CCCC2)C(=O)N2CCCCC2)C(=O)C1(C)C`, the pIC50 in series [1] is below 5.00. Besides, in series [2], the negative-log Ki (pKi) is 6.64.
On to `COc1ccc([C@@H](C(=O)N2CCCCC2)[C@H](CO)C(=O)NO)cc1`, for which the pKi at Interstitial collagenase is 6.67; at Stromelysin-1, 6.52; on Collagenase 3, 7.26; in series [2], 7.18. The compound also showed a pIC50 in [1] below 5.00.
On the same counts, the results for `CC[C@H](C(=O)NO)[C@H](C(=O)N1CCCC[C@H]1C(=O)NC)c1ccc(OC)cc1` are 7.60, 7.96, 8.15, 8.10 and 6.08.
On the same counts, the results for `CNC(=O)[C@@H](NC(=O)[C@H](c1ccc(OC)cc1)[C@H](CN1C(=O)N(C)C(C)(C)C1=O)C(=O)NO)C(C)(C)C` are 9.15, 7.92, 8.52, 7.24 and 6.32.
The term bioavailability denotes the share of a dose that reaches the circulation, judged against a reference dose that is usually intravenous. The Cmax is the peak of the concentration-time curve. For the compound `CC[C@H](C(=O)NO)[C@H](C(=O)N1CCCC[C@H]1C(=O)NC)c1ccc(Cl)cc1`, the negative-log Ki (pKi) at Interstitial collagenase is 9.15; on Collagenase 3, 8.70; in series [2], 8.30. For the same compound, the clearance in series [3] is 28.1 mL/min/kg. The compound also yielded a bioavailability in series [4] of 47.1%. In addition, the Cmax with Rattus norvegicus turned out to be 388.6 nM. This compound showed a pIC50 in series [1] of 6.50. Further, in [5], the Vd stood at 16.7 L/kg.
Consider `COc1ccc([C@@H](C(=O)N2CCCCC2)[C@H](CN2C(=O)N(C)C(C)(C)C2=O)C(=O)NO)cc1`, for which the pKi was 7.08 at Interstitial collagenase, 6.73 on Stromelysin-1, 7.72 at Collagenase 3 and 6.49 in [2]. Moreover, the pIC50 in series [1] is below 5.00.
Regarding `CNC(=O)[C@@H]1CCCCN1C(=O)[C@H](c1ccc(OC)cc1)[C@H](CO)C(=O)NO`, the pKi at Interstitial collagenase is 7.64; at Collagenase 3 it was 8.00; in [2] it was 8.10. The clearance in series [3] was 23.2 mL/min/kg. For the same compound, in series [4], the bioavailability was found to be 8.4%. The compound further had a Cmax in the series on Rattus norvegicus of 38.1 nM. The same compound showed a pIC50 in series [1] below 5.00. Further, in series [5], the Vd is 1.06 L/kg.
Take `CNC(=O)[C@@H](NC(=O)C(c1ccc(OC)cc1)C(CO)C(=O)NO)C(C)(C)C` (single isomer, unassigned): the pKi at Interstitial collagenase is 9.00; at Collagenase 3, 9.30. In series [3], the clearance came out at 10 mL/min/kg. This compound returned a bioavailability in [4] of 3.2%. Also, the Cmax in the series with Rattus norvegicus came to 42.7 nM. This compound had a pIC50 in series [1] of 7.32. The Vd in [5] is 0.34 L/kg.
